T cell modulator: modulators of CD8 T cell-vesicle binding, primary screen, mouse 2C CD8+ T cells, flow cytometry; response (vesicle binding), % at 7 µM; hit rate 0.068% among 330,000; 2C CD8+ T cell-vesicle binding; stronger effect = lower value; AID 2052, 2009;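 active = response, share of CD8 T cells binding vesicles, and their 90th percentile fluorescence all below set limits, cut at about 80% in these data, passing the limit was not always enough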;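 note: values below 100% mean blocked vesicle binding to the CD8+ T cells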
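material = purified 2C TCR transgenic mouse naive CD8+ T cells | controls = Unloaded micro-vesicles (low), QL9 vesicles with 0.7% DMSO (high) | detection = cytometric PE anti-B7-1 and Alexa647 anti-CD8 signals after 1% paraformaldehyde fixation | incubation = binding step 1.5 h, 37 °C, antibody labelling 20 min, ice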
Glyco luc inh: increase of ERlucT glycosylation luciferase signal, primary screen, N-linked glycosylation inhibitor project, D54 ERlucT cells, luminescence, set 2; hit rate 0.23% among 360,000; D54 ERlucT glycosylation luciferase reporter, 24 h; percent of 100 nM tunicamycin response; AID 588692, 2011; reporter increase, % at 12.5 µM;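 active = mean luciferase reporter signal, scaled so untreated is 0 and the glycosylation-blocking control 100, at or above a set limit in every replicate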;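 note: luciferase carries N-glycosylation sites so blocking glycosylation raises the light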
ALR H2O2 inh: inhibitors of human ALR sulfhydryl oxidase, primary screen, biochemical, H2O2 detection, HRP-luminol luminescence, single point; purified ALR, DTT oxidation; inhibition, % (concentration not given with the values); hit rate 3.8% among 290,000; AID 485317, 2010;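 active = mean replicate inhibition above about 79%, with every replicate also reaching it, limit read from the data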
Target sequence (P55789 whole entry, looked up): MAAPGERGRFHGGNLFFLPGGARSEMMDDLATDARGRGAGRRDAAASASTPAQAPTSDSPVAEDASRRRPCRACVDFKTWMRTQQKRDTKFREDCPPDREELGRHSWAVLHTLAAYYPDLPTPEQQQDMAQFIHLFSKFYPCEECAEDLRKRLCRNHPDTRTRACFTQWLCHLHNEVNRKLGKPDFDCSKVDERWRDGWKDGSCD
Hits are given with their value; – = inactive; ? = inconclusive; · = no result shown. This is one part of a sample in which hits are shown more often than they occur.

SMILES	T cell modulator	Glyco luc inh	ALR H2O2 inh
COC(=O)C1=COC(OC2OC(CO)C(O)C(O)C2O)C2C(C)CC(=O)C12 (stereo not given)	·	–	·
COc1cccc(N2CCN(C(=S)Nc3ccccc3OC)CC2)c1	–	–	?
CN(C(=O)c1cccc(NC(=O)Cc2ccc(NC(=O)C3CCCN(C(=O)CCc4ccccc4)C3)cc2)c1)C1CCC1 (stereo not given)	·	–	·
O=C(NCC1CCCO1)C(=O)N/N=C/c1c(F)cccc1Cl (stereo not given)	–	–	–
COc1ccc(N2CCN(C(c3cccs3)C(C)NC(=O)C(=O)N3CCCC3)CC2)cc1 (stereo not given)	–	–	97.8
Cc1nn(CCc2n[nH]c(=S)n2-c2ccc(F)cc2)c(C)c1[N+](=O)[O-]	–	–	81
COc1ccc(C(=O)NCc2nnc(SCC(=O)c3ccccc3)o2)cc1	–	–	–
COc1ccccc1-c1csc(C(NC(C)=O)c2cccc(F)c2)n1 (stereo not given)	·	32.8	·
O=S(=O)(NNc1ccc(F)cc1F)c1cccc(Cl)c1	–	–	98
C=CCn1c(N)cc(=O)nc1SCC(=O)Nc1ccc2ccccc2c1	–	–	99
COC(=O)c1ccsc1NC(=O)CN1CCN(Cc2ccc3c(c2)OCO3)CC1	–	–	–
COc1cc(/C=N/NC(=O)CCC(=O)NC2CCCCC2)ccc1C	–	–	–
O=S(=O)(/N=S1/CC=CCN1S(=O)(=O)c1ccccc1)c1ccccc1 (stereo not given)	–	–	99
Cc1ccc(NC(=S)NCCCN2CCOCC2)cc1	–	–	–
O=C(O)COc1ccccc1/C=N/NC(=O)CSc1nnc(-c2ccc(Cl)cc2)n1C1CCCCC1	–	–	–
N/C(=N\N=C\c1ccc(O)cc1)c1nonc1N	–	–	99
Nc1ccc(N2CCN(c3cccc(Cl)c3)CC2)cc1	–	–	·
Cc1ccc(CNC(=O)C(NS(=O)(=O)c2ccc3nc(C)sc3c2)C(C)C)cc1 (stereo not given)	–	–	93
CCC(C)(C(=O)NC1CCCC1)N(Cc1cccs1)C(=O)Cc1cccs1 (stereo not given)	35	–	–
CN(C)c1ccc(C2(O)C(=O)c3ccccc3C2=O)cc1	–	–	–
C=CCn1nc(C(=O)N2CCOCC2)cc1-c1sc(NC(=O)c2ccccc2)nc1C	·	–	·
COc1ccc(Nc2cc(C)c3ccccc3n2)cc1	–	–	·
O=C(CCc1ccncc1)N1CCCC(Nc2ccc(F)c(F)c2)C1 (stereo not given)	–	–	95
C=CCC1(CC=C)CC(Cc2cnccn2)N(C(=O)OC(C)(C)C)C1 (stereo not given)	·	–	·
Cc1ccc(Oc2coc3cc(OC(=O)c4cccs4)ccc3c2=O)cc1	–	–	·
SMILES	T cell modulator	Glyco luc inh	ALR H2O2 inh
COC(=O)c1ccc(NC(=O)c2ccc(F)cc2)o1	–	–	–
C[C@@H]1CN([C@H](C)CO)C(=O)CCCn2nncc2CO[C@@H]1CN(C)C(=O)C1CC1	·	–	·
Brc1ccc2nc(-c3cccs3)c(NCC3CCCO3)n2c1 (stereo not given)	–	–	98.3
CC(=O)Oc1ccc(-c2cccc(C(=O)O)c2)cc1	–	–	–
O=C(O)CCC(=O)c1ccc2ccc3cccc4ccc1c2c34	–	·	87
Cc1ccccc1-c1cc2nc(NCCN3CCNC3=O)n(C)c(=O)c2s1	·	–	·
Cc1cc([N+](=O)[O-])nn1CC(=O)NNC(=S)Nc1ccc([N+](=O)[O-])cc1	–	–	–
COc1ccc(N/C=C/C(=O)c2cc(OC)c(OC)c(OC)c2)cc1	–	38	–
Cc1[nH]c(C)c(S(=O)(=O)Nc2cccc(Cl)c2C)c1C(=O)N1CCCCC1	–	–	–
CNc1ccc(C2(O)C(=O)c3ccccc3C2=O)cc1	–	–	83
COc1ccccc1NC(=O)Cc1nnc(SCC(=O)Nc2nccs2)n1C	–	–	·
S=c1[nH]nc2ccc3ccccc3n12	·	–	·
NC(=O)c1ccc(NC(=O)COC(=O)c2ccc3c(c2)OCCO3)cc1	–	–	–
Cc1ccc(C(=O)NC(=C(Cl)Cl)S(=O)(=O)c2ccc(C)cc2)cc1	–	?	99
CCOC(=O)COc1cc2c(C(=O)OCC)c(C)oc2cc1Br	–	–	97
C[C@H](CO)N1C[C@H](C)[C@@H](CN(C)S(C)(=O)=O)Oc2ccc(NC(=O)Nc3ccc4c(c3)OCO4)cc2C1=O	–	–	–
C[N+](C)(C)C[C@H](O)CC(=O)[O-]	–	–	–
CC(C)C(=O)Nc1nnc(NC(=S)Nc2ccccc2)s1	–	–	81.9
